Experimental data from paper PMC11339345 (International Journal of Nanomedicine, 2024).

Legend:
[1] = two hours of incubation in an alkaline solution (0.005 N NaOH, pH roughly 11.7) ref 39; cited from earlier work
[2] = Pharmacokinetics of DTX in mice after oral administration; assay type: in vivo; conditions: male, Kunming, mouse, plasma (systemic circulation), 20 mg/kg, oral 20 mg/kg DTX
Procedure, shortened: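 Male SPF Kunming mice (22–24 g) were randomised by weight and given a single oral dose of 20 mg/kg. Free drug was prepared as a sonicated water dispersion and the nanoparticle powder was vortexed in water. Five mice were sampled per time point (0.125–12 h) under Zoletil anaesthesia. Portal and systemic heparin plasma were collected, and liver and lung were rinsed, weighed and homogenised in water. Samples were acetonitrile-precipitated and assayed by LC-MS/MS, with parameters from non-compartmental analysis.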

[3] = cited from earlier work

Tmax [2]: 30 min
SMILES: CC(=O)O[C@@]12CO[C@@H]1C[C@H](O)[C@@]1(C)C(=O)[C@H](O)C3=C(C)[C@@H](OC(=O)[C@H](O)[C@@H](NC(=O)OC(C)(C)C)c4ccccc4)C[C@@](O)([C@@H](OC(=O)c4ccccc4)[C@H]21)C3(C)C [DTX, Docetaxel]
Degradation [1]: about 25%
Oral bioavailability [3]: 7.39%
